The term GI50 denotes the concentration that inhibits growth by half. A low value points to greater sensitivity of the cells. Usually TGI stands for the concentration at which net growth stops. Low values mean greater sensitivity of the cells, high ones lower sensitivity of the cells. In general, inhibition refers to the change of the read-out against control, counted positive when it falls.

Experimental findings from ChEMBL document CHEMBL1165943, “Design and synthesis of new anticancer pyrimidines with multiple-kinase inhibitory effect” (Bioorg Med Chem, 2010) are described below.

The test system of assay [1] is PC-3. Nature of the assay: Growth inhibition of human PC3 cells after 48 hrs by sulforhodamine B assay. The assay is classed as functional, cell-based.
A further assay has as its system HOP-62. Nature of the assay: Cytotoxicity against human HOP62 cells assessed as cell growth at 0.001 uM after 48 hrs by sulforhodamine B assay. The assay is classed as functional. The settings on record: HOP-62, 48 h, read-out: Activity. (In general: The SRB assay estimates cell density from bound dye.)
Assay [2] deals with HOP-92. Nature of the assay: Cytotoxicity against human HOP92 cells assessed as cell growth at 0.001 uM after 48 hrs by sulforhodamine B assay. In kind it is functional. The settings on record: HOP-92, 48 h, read-out: Activity.
Assay [3] has as its system HCC 2998. Nature of the assay: Cytotoxicity against human HCC2998 cells assessed as cell growth at 0.001 uM after 48 hrs by sulforhodamine B assay. The note with it: HCC 2998, 48 h, read-out: Activity. In kind it is functional.
Assay [4] has as its system SK-MEL-28. Nature of the assay: Cytotoxicity against human SK-MEL-28 cells assessed as cell growth at 0.001 uM after 48 hrs by sulforhodamine B assay. The assay is classed as functional. The settings on record: SK-MEL-28, 48 h, read-out: Activity.
Assay [5] has as its system PC-3. Nature of the assay: Cytotoxicity against human PC3 cells assessed as cell growth at 0.001 uM after 48 hrs by sulforhodamine B assay. The assay is classed as functional. The settings on record: PC-3, 48 h, read-out: Activity.
A further assay deals with SR. Nature of the assay: Cytotoxicity against human SR cells assessed as cell growth at 100 nM after 48 hrs by sulforhodamine B assay. In kind it is functional. The settings on record: read-out: Activity.
The subject of another assay is NCI-H226. Nature of the assay: Cytotoxicity against human NCI-H226 cells assessed as cell growth at 100 nM after 48 hrs by sulforhodamine B assay. The settings on record: NCI-H226, 48 h, read-out: Activity. In kind it is functional.
Assay [6] can be described thus: Cytotoxicity against human RPMI8266 cells assessed as cell growth at 0.01 uM after 48 hrs by sulforhodamine B assay. The assay is classed as functional. The note with it: read-out: Activity.
Assay [7] deals with SK-MEL-28. Nature of the assay: Cytotoxicity against human SK-MEL-28 cells assessed as cell growth at 0.01 uM after 48 hrs by sulforhodamine B assay. In kind it is functional. The note with it: SK-MEL-28, 48 h, read-out: Activity.
Assay [8] concerns RXF 393. Nature of the assay: Cytotoxicity against human RXF393 cells assessed as cell growth at 10 uM after 48 hrs by sulforhodamine B assay. The assay is classed as functional. The note with it: RXF 393, 48 h, read-out: Activity.
Assay [9] deals with PC-3. Nature of the assay: Cytotoxicity against human PC3 cells assessed as cell growth at 10 uM after 48 hrs by sulforhodamine B assay. In kind it is functional. The note with it: PC-3, 48 h, read-out: Activity.
The subject of assay [10] is HOP-92. Nature of the assay: Cytotoxicity against human HOP92 cells assessed as cell growth at 1 uM after 48 hrs by sulforhodamine B assay. The assay is classed as functional. The settings on record: HOP-92, 48 h, read-out: Activity.
The subject of assay [11] is RXF 393. Nature of the assay: Cytotoxicity against human RXF393 cells assessed as cell growth at 0.01 uM after 48 hrs by sulforhodamine B assay. In kind it is functional. The note with it: RXF 393, 48 h, read-out: Activity.
Assay [12] has as its system PC-3. Nature of the assay: Cytotoxicity against human PC3 cells assessed as cell growth at 0.01 uM after 48 hrs by sulforhodamine B assay. In kind it is functional. The settings on record: PC-3, 48 h, read-out: Activity.
Assay [13] deals with MCF7. Nature of the assay: Cytotoxicity against human MCF7 cells assessed as cell growth at 0.01 uM after 48 hrs by sulforhodamine B assay. In kind it is functional. The settings on record: MCF7, 48 h, read-out: Activity.
Assay [14] can be described thus: Growth inhibition of human RPMI8266 cells after 48 hrs by sulforhodamine B assay. The assay is classed as functional. The method, boiled down: (§1)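 Cells grown in RPMI 1640 with 5% FBS and 2 mM L-glutamine, seeded at 5,000–40,000 cells/well according to doubling time. After 24 h, time-zero plates are TCA-fixed. Five concentrations (10-fold or ½log dilutions, DMSO stocks) are applied for 48 h at 37 °C, 5% CO₂. Cells are TCA-fixed, SRB-stained and read at 515 nm. IC₅₀ is taken from [(Ti−Tz)/(C−Tz)]×100 = 50.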

Assay [15] has as its system RXF 393. Nature of the assay: Cytotoxicity against human RXF393 cells assessed as cell growth at 1 uM after 48 hrs by sulforhodamine B assay. In kind it is functional. The settings on record: RXF 393, 48 h, read-out: Activity.
Assay [16] relates to PC-3. Nature of the assay: Cytotoxicity against human PC3 cells assessed as cell growth at 1 uM after 48 hrs by sulforhodamine B assay. The assay is classed as functional. The note with it: PC-3, 48 h, read-out: Activity.
The test system of assay [17] is MCF7. Nature of the assay: Cytotoxicity against human MCF7 cells assessed as cell growth at 1 uM after 48 hrs by sulforhodamine B assay. The note with it: MCF7, 48 h, read-out: Activity. The assay is classed as functional.
Assay [18] can be described thus: Cytotoxicity against human […] cells assessed as cell growth at 10 uM after 48 hrs by sulforhodamine B assay. The assay is classed as functional. The settings on record: read-out: Activity.
Assay [19] relates to HCC 2998. Nature of the assay: Growth inhibition of human HCC2998 cells after 48 hrs by sulforhodamine B assay. The settings on record: HCC 2998, 48 h. In kind it is functional. The gist of the method:
as §1

The target of assay [20] is High affinity nerve growth factor receptor (Homo sapiens) (UniProt P04629). Nature of the assay: Inhibition of NTRK1 at 10 uM by HotSpot assay.
The target of assay [21] is Tyrosine-protein kinase ABL1 (Homo sapiens) (UniProt P00519). Nature of the assay: Inhibition of ABL1 at 10 uM by HotSpot assay.
Assay [22] addresses Proto-oncogene tyrosine-protein kinase Src (Homo sapiens) (UniProt P12931). Nature of the assay: Inhibition of c-SRC at 10 uM by HotSpot assay.
Assay [23] has as its target DNA-dependent protein kinase catalytic subunit (Homo sapiens) (UniProt P78527). Nature of the assay: Inhibition of DNA-PK at 10 uM by HotSpot assay.
The target in assay [24] is Epidermal growth factor receptor (Homo sapiens) (UniProt P00533). Nature of the assay: Inhibition of EGFR at 10 uM by HotSpot assay.
For assay [25], the target named is Ephrin type-A receptor 1 (Homo sapiens) (UniProt P21709). Nature of the assay: Inhibition of EPHA1 at 10 uM by HotSpot assay.
For assay [26], the target named is Mitogen-activated protein kinase 1 (Homo sapiens) (UniProt P28482). Nature of the assay: Inhibition of MAPK1 at 10 uM by HotSpot assay.
Assay [27] concerns the target Homeodomain-interacting protein kinase 1 (Homo sapiens) (UniProt Q86Z02). Nature of the assay: Inhibition of HIPK1 at 10 uM by HotSpot assay.
Assay [28] concerns the target Insulin-like growth factor 1 receptor (Homo sapiens) (UniProt P08069). Nature of the assay: Inhibition of IGF1R at 10 uM by HotSpot assay.
The target of assay [29] is Tyrosine-protein kinase JAK3 (Homo sapiens) (UniProt P52333). Nature of the assay: Inhibition of JAK3 at 10 uM by HotSpot assay.
The target in assay [30] is Mitogen-activated protein kinase 8 (Homo sapiens) (UniProt P45983). Nature of the assay: Inhibition of JNK1 at 10 uM by HotSpot assay.
For assay [31], the target named is Serine/threonine-protein kinase mTOR (Homo sapiens) (UniProt P42345). Nature of the assay: Inhibition of mTOR at 10 uM by HotSpot assay.
For assay [32], the target named is Mitogen-activated protein kinase 14 (Homo sapiens) (UniProt Q16539). Nature of the assay: Inhibition of p38alpha at 10 uM by HotSpot assay.
Assay [33] addresses Ribosomal protein S6 kinase beta-1 (Homo sapiens) (UniProt P23443). Nature of the assay: Inhibition of p70S6K1 at 10 uM by HotSpot assay.
Assay [34] in a line: Inhibition of PKA at 10 uM by HotSpot assay.
In assay [35] the target is Serine/threonine-protein kinase PLK1 (Homo sapiens) (UniProt P53350). Nature of the assay: Inhibition of PLK1 at 10 uM by HotSpot assay.
Assay [36] has as its target Macrophage-stimulating protein receptor (Homo sapiens) (UniProt Q04912). Nature of the assay: Inhibition of RON at 10 uM by HotSpot assay.
Assay [37] addresses Tyrosine-protein kinase SYK (Homo sapiens) (UniProt P43405). Nature of the assay: Inhibition of SYK at 10 uM by HotSpot assay.
[38] abbreviates: read-out: LC50 (the source's name).

Homeodomain-interacting protein kinase 1 (Homo sapiens), sequence (Q86Z02 whole entry, looked up): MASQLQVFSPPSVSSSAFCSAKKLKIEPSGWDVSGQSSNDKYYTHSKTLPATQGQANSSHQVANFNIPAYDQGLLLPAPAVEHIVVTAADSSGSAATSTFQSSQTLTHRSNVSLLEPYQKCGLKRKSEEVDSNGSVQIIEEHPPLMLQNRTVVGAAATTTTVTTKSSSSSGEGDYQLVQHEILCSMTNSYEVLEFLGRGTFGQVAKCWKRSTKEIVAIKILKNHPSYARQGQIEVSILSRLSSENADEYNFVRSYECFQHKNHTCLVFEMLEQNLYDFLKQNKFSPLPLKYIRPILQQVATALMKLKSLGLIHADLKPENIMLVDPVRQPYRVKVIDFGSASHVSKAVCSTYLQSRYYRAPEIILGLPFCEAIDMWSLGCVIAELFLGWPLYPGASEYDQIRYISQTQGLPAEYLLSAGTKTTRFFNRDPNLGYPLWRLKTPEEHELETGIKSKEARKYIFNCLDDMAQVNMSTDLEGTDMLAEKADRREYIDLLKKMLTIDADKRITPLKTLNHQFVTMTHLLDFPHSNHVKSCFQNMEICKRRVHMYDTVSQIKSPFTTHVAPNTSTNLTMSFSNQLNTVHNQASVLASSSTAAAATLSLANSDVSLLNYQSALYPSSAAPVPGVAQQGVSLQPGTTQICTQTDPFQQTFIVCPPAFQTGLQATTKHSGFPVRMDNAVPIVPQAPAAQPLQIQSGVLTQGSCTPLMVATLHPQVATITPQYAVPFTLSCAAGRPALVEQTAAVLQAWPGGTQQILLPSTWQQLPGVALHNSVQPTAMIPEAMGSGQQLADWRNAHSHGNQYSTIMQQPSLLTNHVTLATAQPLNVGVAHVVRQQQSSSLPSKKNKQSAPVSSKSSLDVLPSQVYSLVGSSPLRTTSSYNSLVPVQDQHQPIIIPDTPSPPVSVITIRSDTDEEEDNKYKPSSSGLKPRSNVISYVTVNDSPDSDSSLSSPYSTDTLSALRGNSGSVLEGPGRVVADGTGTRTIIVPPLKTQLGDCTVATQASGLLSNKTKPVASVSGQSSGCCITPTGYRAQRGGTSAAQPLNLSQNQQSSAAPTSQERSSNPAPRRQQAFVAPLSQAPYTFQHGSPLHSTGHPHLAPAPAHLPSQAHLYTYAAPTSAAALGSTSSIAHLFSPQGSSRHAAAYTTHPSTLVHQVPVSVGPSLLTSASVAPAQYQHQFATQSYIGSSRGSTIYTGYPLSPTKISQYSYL
Serine/threonine-protein kinase PLK1 (Homo sapiens), sequence (P53350 whole entry): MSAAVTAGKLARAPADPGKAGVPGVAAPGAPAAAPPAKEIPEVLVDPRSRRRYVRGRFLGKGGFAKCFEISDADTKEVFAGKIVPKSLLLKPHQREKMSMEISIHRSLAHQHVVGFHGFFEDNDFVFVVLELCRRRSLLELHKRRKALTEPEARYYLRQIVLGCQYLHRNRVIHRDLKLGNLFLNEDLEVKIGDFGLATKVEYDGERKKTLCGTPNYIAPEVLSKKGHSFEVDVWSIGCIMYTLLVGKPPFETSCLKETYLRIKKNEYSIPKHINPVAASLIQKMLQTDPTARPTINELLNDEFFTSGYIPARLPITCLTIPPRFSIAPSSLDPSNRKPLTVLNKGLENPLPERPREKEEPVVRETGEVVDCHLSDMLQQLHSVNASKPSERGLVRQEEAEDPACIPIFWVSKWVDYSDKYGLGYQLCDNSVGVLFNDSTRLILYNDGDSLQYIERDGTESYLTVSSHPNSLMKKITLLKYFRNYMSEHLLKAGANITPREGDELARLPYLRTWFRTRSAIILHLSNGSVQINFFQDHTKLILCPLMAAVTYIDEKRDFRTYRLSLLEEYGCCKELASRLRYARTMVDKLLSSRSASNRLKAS
Proto-oncogene tyrosine-protein kinase Src (Homo sapiens), sequence (P12931 2-536 limits assumed): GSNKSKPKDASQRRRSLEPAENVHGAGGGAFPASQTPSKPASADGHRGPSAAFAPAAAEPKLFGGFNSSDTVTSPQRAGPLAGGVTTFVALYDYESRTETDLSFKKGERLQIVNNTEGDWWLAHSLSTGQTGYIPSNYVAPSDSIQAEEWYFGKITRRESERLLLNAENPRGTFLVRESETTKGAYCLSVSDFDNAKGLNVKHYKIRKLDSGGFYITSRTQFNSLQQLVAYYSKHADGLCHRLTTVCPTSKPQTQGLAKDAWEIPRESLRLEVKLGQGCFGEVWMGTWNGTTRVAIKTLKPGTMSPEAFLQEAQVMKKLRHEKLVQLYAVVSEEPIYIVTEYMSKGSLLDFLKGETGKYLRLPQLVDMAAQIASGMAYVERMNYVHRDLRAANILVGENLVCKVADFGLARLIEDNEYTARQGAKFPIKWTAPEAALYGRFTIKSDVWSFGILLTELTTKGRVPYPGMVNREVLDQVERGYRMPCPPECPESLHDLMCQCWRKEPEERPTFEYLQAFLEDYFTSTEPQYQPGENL
Mitogen-activated protein kinase 14 (Homo sapiens), sequence (Q16539 whole entry): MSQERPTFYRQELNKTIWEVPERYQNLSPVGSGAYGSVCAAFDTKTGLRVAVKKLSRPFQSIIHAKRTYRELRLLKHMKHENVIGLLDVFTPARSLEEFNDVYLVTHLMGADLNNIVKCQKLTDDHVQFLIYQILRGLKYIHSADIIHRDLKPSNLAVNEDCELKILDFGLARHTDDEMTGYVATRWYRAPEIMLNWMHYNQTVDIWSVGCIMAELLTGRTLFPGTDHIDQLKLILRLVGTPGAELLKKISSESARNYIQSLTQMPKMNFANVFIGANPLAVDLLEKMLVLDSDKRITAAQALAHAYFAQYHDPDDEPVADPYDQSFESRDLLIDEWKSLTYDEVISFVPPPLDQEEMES
High affinity nerve growth factor receptor (Homo sapiens), sequence (P04629 33-796 limits assumed): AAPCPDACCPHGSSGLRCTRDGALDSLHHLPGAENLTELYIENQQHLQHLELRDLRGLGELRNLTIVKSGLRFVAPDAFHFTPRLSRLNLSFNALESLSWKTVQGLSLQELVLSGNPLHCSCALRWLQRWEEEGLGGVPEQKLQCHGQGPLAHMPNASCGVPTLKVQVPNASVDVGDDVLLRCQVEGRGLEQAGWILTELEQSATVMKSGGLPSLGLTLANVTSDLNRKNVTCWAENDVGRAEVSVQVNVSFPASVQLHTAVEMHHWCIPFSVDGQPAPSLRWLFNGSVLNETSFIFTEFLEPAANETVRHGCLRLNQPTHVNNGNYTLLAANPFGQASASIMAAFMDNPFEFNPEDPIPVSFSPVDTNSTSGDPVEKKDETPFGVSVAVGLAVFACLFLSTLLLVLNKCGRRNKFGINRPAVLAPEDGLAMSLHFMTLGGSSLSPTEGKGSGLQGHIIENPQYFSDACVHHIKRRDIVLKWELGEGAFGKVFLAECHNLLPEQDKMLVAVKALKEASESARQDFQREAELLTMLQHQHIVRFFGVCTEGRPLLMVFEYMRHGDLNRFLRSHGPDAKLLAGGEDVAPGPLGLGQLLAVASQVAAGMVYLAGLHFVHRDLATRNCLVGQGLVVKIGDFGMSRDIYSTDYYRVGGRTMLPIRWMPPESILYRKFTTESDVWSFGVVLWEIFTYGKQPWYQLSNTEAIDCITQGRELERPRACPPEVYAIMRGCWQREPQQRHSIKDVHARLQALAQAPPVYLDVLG
Ephrin type-A receptor 1 (Homo sapiens), sequence (P21709 whole entry): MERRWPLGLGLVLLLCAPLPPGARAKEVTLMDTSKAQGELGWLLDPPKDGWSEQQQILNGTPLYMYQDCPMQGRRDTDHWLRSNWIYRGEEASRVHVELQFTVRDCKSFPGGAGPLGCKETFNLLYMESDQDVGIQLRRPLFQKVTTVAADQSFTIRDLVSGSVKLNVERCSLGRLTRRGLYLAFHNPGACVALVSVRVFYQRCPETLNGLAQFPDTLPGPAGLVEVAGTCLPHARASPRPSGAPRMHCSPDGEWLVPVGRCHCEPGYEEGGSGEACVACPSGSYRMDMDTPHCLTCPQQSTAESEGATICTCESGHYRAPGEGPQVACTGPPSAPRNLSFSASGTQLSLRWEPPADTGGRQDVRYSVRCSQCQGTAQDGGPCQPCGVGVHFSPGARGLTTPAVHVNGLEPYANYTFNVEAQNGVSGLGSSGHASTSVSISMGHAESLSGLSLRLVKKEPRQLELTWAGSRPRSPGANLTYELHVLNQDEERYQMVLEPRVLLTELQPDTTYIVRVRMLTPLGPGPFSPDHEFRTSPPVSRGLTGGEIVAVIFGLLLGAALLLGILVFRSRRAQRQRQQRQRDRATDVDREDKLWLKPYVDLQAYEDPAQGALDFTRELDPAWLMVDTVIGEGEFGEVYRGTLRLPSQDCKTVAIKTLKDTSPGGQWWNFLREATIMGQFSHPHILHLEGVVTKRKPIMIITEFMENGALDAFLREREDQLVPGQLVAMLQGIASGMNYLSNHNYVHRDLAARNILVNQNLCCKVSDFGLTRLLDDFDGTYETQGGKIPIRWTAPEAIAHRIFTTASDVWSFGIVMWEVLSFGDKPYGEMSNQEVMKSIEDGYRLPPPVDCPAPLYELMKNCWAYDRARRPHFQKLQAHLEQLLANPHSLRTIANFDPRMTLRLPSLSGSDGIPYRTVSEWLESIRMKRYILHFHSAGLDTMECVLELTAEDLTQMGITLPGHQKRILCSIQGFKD
Mitogen-activated protein kinase 1 (Homo sapiens), sequence (P28482 whole entry): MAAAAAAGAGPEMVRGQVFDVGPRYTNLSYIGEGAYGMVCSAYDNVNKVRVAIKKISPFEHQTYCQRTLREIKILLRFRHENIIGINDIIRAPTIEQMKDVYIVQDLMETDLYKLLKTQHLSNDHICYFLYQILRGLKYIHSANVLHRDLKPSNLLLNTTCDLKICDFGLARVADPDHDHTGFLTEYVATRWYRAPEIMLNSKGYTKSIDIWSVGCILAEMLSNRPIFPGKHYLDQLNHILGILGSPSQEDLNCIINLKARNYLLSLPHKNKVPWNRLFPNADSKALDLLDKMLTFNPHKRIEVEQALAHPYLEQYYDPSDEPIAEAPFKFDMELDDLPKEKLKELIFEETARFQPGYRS

As to `CC(=O)c1ccccc1-c1ccc(-c2ccnc(NC(=O)Nc3cc(N4CCOCC4)cc(C(F)(F)F)c3)n2)cn1`, the GI50 with PC-3 [1] (Homo sapiens, PC-3, 48 h) is over 100 µM; in assay [14] it was over 100 µM; in the assay on HCC 2998 [19] it was over 100 µM. Also, the IC50 result in the assay with PC-3 [1] (pc-3) was “Not Active”. In addition, the growth at 0.001 µM with HOP-62 was found to be 103%; in the assay on HOP-92 [2], 88%; in the assay with HCC 2998 [3], 110%; in the assay with SK-MEL-28 [4] it was 100%; with PC-3 [5] it was 101%. Also, the growth at 0.1 µM is 74% with SR and 96% in the assay on NCI-H226. Besides, the growth at 0.01 µM in [6] is 104%; in the assay on SK-MEL-28 [7] it was 107%; in the assay with RXF 393 [11] it was 108%; in the assay on PC-3 [12], 108%; in the assay with MCF7 [13] it was 101%. For the same compound, the growth at 10 µM in the assay with RXF 393 [8] is -16%; in the assay on PC-3 [9], 91%; in [18], 89%. In addition, the growth at 1 µM in the assay on HOP-92 [10] is -2%; in the assay on RXF 393 [15], -52%; in the assay with PC-3 [16] it was 78%; in the assay on MCF7 [17], 90%. The TGI (in [14]; in the assay on HCC 2998 [19]) was over 100 µM throughout. Further, the CC50 (in assay [14] (setting [38]); in the assay on HCC 2998 [19] (setting [38])) was over 100 µM in each case.

As for `CC(=O)Nc1cccc(-c2ccc(-c3ccnc(NC(=O)Nc4cc(C(F)(F)F)cc(C(F)(F)F)c4)n3)cn2)c1.Cl`, the inhibition in assay [20] is under 50%; in assay [21], 70%; in assay [22], 60%; in assay [23] it was under 50%; in assay [24], under 50%; in assay [25], under 50%. In addition, the inhibition in assay [26], in [27], in [28], in [29], in assay [30] and in assay [31] was under 50% throughout. In addition, the inhibition in assay [32], in assay [33], in [34], in assay [35], in [36] and in assay [37] was under 50% in each case.
